Bioassay records (PubChem)
Compounds with a hit are over-represented: about 2.9% of the library has one in this group of screens.
ZTA DNA inh – counter-screen for EBNA-1 inhibitors: inhibitors of Epstein-Barr virus ZTA. AID 2234. inhibition, % at 11 µM. hit rate 0.15% among 320,000. P03206. ZTA-DNA binding, fluorescence polarization; in the data active = inhibition above about 33%
Target sequence (P03206 whole entry, looked up): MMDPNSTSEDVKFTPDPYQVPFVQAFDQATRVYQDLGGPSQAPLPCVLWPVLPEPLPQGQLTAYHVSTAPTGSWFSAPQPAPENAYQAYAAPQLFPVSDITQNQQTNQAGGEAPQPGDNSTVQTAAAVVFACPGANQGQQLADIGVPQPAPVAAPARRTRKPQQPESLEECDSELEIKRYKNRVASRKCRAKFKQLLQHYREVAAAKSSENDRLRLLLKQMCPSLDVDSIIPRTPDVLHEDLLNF
EBNA-1 inhibitor – blocks EBNA-1 binding to DNA. EBNA-1 DNA binding, fluorescence polarization. hit rate 0.34% among 300,000. inhibition, % at 14.8 µM. AID 1950; in the data active = inhibition above about 28%
UBC13 polyUb – inhibitors of human UBC13 polyubiquitin chain formation; P61088; TR-FRET; inhibition, % at 20 µM; hit rate 0.47% among 330,000; AID 485273; in the data active = inhibition above about 45%, passing the limit was not always enough
Target sequence (P61088 whole entry, looked up): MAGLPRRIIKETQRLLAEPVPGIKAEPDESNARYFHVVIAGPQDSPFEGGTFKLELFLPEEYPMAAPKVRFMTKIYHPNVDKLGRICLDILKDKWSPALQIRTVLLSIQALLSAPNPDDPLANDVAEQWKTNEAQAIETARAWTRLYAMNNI
PfGluPho inh – PfG6PD (Plasmodium falciparum) enzyme inhibition; hit rate 0.78% among 350,000; inhibition, % at 20 µM; AID 504690; PfGluPho enzyme, NADPH resazurin-diaphorase fluorescence;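 active = inhibition reaching at least a set limit at 20 µM in the primary screen, cut at about 59% in these data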;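 note: 0% = DMSO wells with substrate and 100% = DMSO wells lacking glucose-6-phosphate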
PfM18AAP inh-1 – PfM18AAP enzyme inhibition; hit rate 1.2% among 290,000; inhibition, % at 7.35 µM; recombinant PfM18AAP, H-Glu-NHMec fluorogenic cleavage;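 active = inhibition above the campaign mean inhibition over all tested compounds plus 3 SD, cut at about 28% in these data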;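 note: 0% = plate median of test compound wells and 100% = 2 mM ZnCl2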
Apaf1 inhib – blocks human Apaf-1 apoptosome activity. inhibition, % at 20 µM. AID 489030. hit rate 0.71% among 330,000. reconstituted apoptosome caspase-3 activity, DEVD-Rh110 fluorescence; active = inhibition of at least 40% at 20 µM;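 note: plate controls were DMSO wells for no effect and DEVD-CHO caspase inhibitor wells for full effect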
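Material: reconstituted apoptosome with Apaf-1, cytochrome c, caspase-9, procaspase-3, dATP / Buffer or medium: pH 7.5 Hepes buffer with CHAPS, BSA, DTT / Also added: cytochrome c with DEVD-Rh110 / Schedule: compound with Apaf-1, dATP, procaspase-3 30 min, then 50 min reaction, room temperature / Technique: rhodamine 110 fluorescence at Ex 480/Em 540 nm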
PfM18AAP inh-2 – confirmation of Plasmodium falciparum M18 aspartyl aminopeptidase inhibitors | inhibition, % at 7.35 µM | hit rate 28% among 2,400 | shares compounds with PfM18AAP inh-1 | recombinant PfM18AAP, H-Glu-NHMec fluorogenic cleavage;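 active = mean inhibition over replicate wells above the hit cutoff set for the earlier primary screen, cut at about 29% in these data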;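 note: 0% = median of test compound wells and 100% = 2 mM ZnCl2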
CTSL1 counter – counter-screen for PFM18AAP inhibitors: confirmation of human cathepsin L inhibitors; inhibition, % at 5.96 µM; shares compounds with PfM18AAP inh-1; AID 2178; 2,400 tested, under 10 active; purified cathepsin L1, Z-Leu-Arg-MCA fluorescence;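 active = average inhibition across replicates above the hit cutoff set in the earlier primary screen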;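 note: 0% = median of test compound wells and 100% = Z-Phe-Ala-diazomethylketone 1 µM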
Starred values were filed as active, the others as inactive; u = inconclusive; x = no result shown.

SMILES	ZTA DNA inh	EBNA-1 inhibitor	UBC13 polyUb	PfGluPho inh	PfM18AAP inh-1	Apaf1 inhib	PfM18AAP inh-2	CTSL1 counter
COc1ccc(-c2ccc3c(c2)[C@@H]2C[C@H](N(C)C(=O)C(C)(C)C)[C@H]([C@H](C)O)C(=O)N2CC3)cc1	x	x	x	17	x	x	x	x
COC(=O)/C(=N/Nc1cccc(C)c1)N1CCCc2ccccc21	2	0	-14	28	7	9	x	x
CCOC(=O)C1=NN(c2ccc(C)cc2)CC1C(=O)OC (stereo unspecified)	-3	2	3	8	1	-10	x	x
NC(=O)NC(=O)C(Nc1ccc(N2CCCCC2)cc1)c1ccccc1 (stereo unspecified)	8	3	-2	32	41*	8	-35	-5
CC1(C)Cc2c(c(N3CCOCC3)nc3sc4c(NN)ncnc4c23)CS1	2	11	33	12	33*	23	-7	3
CC(C)=CCc1c(O)ccc2c1OC(c1ccc(O)c(O)c1)CC2=O (stereo unspecified)	-13	7	3	-1	62*	-20	55*	0
Cc1nc2c(cc1C(=O)N/N=C/c1ccc(O)c(O)c1)c(=O)n(C)c(=O)n2C	9	2	14	-9	62*	-7	68*	-1
O=C(Nn1cnnc1)c1cc2cc(Br)ccc2oc1=O	-9	0	-2	-9	34*	-13	25	3
COc1cc(-c2c(C#N)c(N)nc3c2c(C)nn3-c2ccc(C)c(C)c2)cc(OC)c1OC	16	-17	u	2	1	19	x	x
CCc1nnc(NC(=O)CSc2nnc(-c3ccccc3O)o2)s1	-10	-13	0	-38	34*	1	-17	-3
Cn1cnnc1SCC(=O)Nc1ccc2ccccc2c1	-16	x	7	12	x	-2	x	x
Cc1cc(C)nc(SCC(=O)Nn2cnnc2)n1	8	3	4	-8	53*	-7	41*	-5
Cc1ccc(C(c2sc3ncnn3c2O)N2CCC(C)CC2)cc1 (stereo unspecified)	5	-12	6	6	56*	-2	-24	0
Cc1onc(-c2c(Cl)cccc2Cl)c1C(=O)Nn1cnnc1	-10	2	6	9	45*	-17	37*	2
COc1cccc(/C=N/NC(=O)CNC(=O)C2COc3ccccc3O2)c1O (stereo unspecified)	x	x	x	-28	6	x	x	x
CC(C)(C)c1ccc(NNC(=O)C2CCC2)cc1	10	2	2	13	40*	5	-20	4
CC(=O)Nc1ccc(NC(=O)CC2Nc3cccc4cccc(c34)NC2=O)cc1 (stereo unspecified)	5	7	-27	40	33*	96*	-36	-4
CCc1ccc(NC(=O)C(CC)Sc2nc3ccsc3c(=O)n2CCC(=O)O)cc1 (stereo unspecified)	-10	-2	-4	-31	0	0	x	x
Cc1ccc(S(=O)(=O)Nc2ccc(O)c3cccnc23)cc1	-1	-13	-20	27	49*	10	30*	-11
O=C(O)CCCCCCCCCCP(=O)(c1ccccc1)c1ccccc1	-7	-2	-4	-11	2	7	x	x
CC(=O)C1=C(c2ccccc2)NC(=O)NC1c1ccc(O)c(O)c1 (stereo unspecified)	14	10	-1	17	77*	8	71*	-6
COc1ccc(C(=O)Nn2cnnc2)c(OC)c1	18	5	7	-9	34*	-3	7	1
Cc1ccc(/C=C/C(=O)NCc2cccs2)o1	-22	2	-1	43	-75	-3	x	x
CCOc1cc(/C=N/Nc2nc(-c3cccc(S(=O)(=O)N4CCCC4)c3)cs2)ccc1O	-2	11	4	30	13	0	x	x
O=C(NNc1ccc(Cl)cc1)c1cccs1	-17	-10	-4	22	44*	-6	25	-1
COc1ccc(NC(=O)CC2S/C(=N\c3nccs3)N(C)C2=O)cc1 (stereo unspecified)	0	0	-11	6	-1	3	x	x
COc1ccc(-c2c(C)nc3c(-c4ccccn4)cnn3c2N)cc1	x	x	x	3	38*	x	22	3
Nc1nncn1C(=O)c1cccs1	7	0	12	0	40*	0	49*	-5
N#Cc1c(N)n(CCCN2CCOCC2)c2nc3ccccc3nc12	-23	3	10	1	0	14	x	x
O=C(NCC1OCCc2ccccc21)c1ccc(NC(=O)c2ccccc2Cl)cc1 (stereo unspecified)	4	24	9	-2	-11	9	x	x
